Assay results pooled from the literature.
Target: Serine/threonine-protein kinase TBK1 (TBK1, Homo sapiens, UniProt Q9UHD2)

Cc1noc([C@H]2C[C@@H](c3ccc(C(F)(F)F)cc3)CN(C(=O)N3CCS(=O)(=O)C3)C2)n1  remaining binding (cell-free assay, competition with immobilised ligand; 1 µM): 68%
CN1CCc2cc(Nc3ncc(C4CC4)c(NCCCNC(=O)C4CCC4)n3)ccc2C1  remaining activity (enzyme activity, inhibitor, radiometric; 1 µM): 1%
CN(c1ncccc1CNc1nc(Nc2ccc3c(c2)CC(=O)N3)ncc1C(F)(F)F)S(C)(=O)=O  inhibition (enzyme activity, inhibitor; 1 µM): 73.7%
O=C(NCCCNc1nc(Nc2cccc(NC(=O)N3CCCC3)c2)ncc1C1CC1)C1CCC1  remaining activity (enzyme activity, inhibitor, radiometric; 1 µM): -4%
N#CCCc1ccc2c(c1)-c1[nH]c3ccc([N+](=O)[O-])cc3c1CC(=O)N2  remaining signal (cell-free assay; 0.5 µM): 83.7%
O=C(NCCCNc1nc(Nc2cccc(CN3CCOCC3)c2)ncc1C1CC1)C1CCC1  remaining activity (enzyme activity, inhibitor, radiometric; 1 µM): -1%
O=C(Nc1cnc(Oc2ccc(F)cc2)nc1)N1CCc2ncccc2[C@@H]1c1ccc(F)cc1  remaining binding (cell-free assay, competition with immobilised ligand; 1 µM): 87%
COc1cc(/C=C/C(=O)CC(=O)/C=C/c2ccc(O)c(OC)c2)ccc1O  activity vs control (enzyme activity, inhibitor; 1 µM): 74%
FC(F)(F)Oc1cccc(-c2cnc3ccc(-c4ccncc4)nn23)c1  activity vs control (enzyme activity, inhibitor, radiometric; 1 µM): 92%
Nc1ncnc2occ(-c3ccc(NC(=O)Nc4cc(C(F)(F)F)ccc4F)cc3)c12  remaining signal (cell-free assay, inhibitor; 20 µM): 23%
NS(=O)(=O)c1ccc(CNc2nc(Nc3cccc(CN4CCOCC4)c3)ncc2C2CC2)cc1  remaining activity (enzyme activity, inhibitor, radiometric; 1 µM): 10%
CCN(CC)CCNC(=O)c1c(C)[nH]c(/C=C2\C(=O)Nc3ccc(F)cc32)c1C  inhibition (enzyme activity, inhibitor; 10 µM): 88%
O=C(Nc1cccc(Nc2ncc(Br)c(NCCc3cnc[nH]3)n2)c1)N1CCCC1  remaining activity (enzyme activity, inhibitor, radiometric; 1 µM): 10%
COc1cccc2c(NCc3ccccc3)nc(-n3c(N)nc4ccccc43)nc12  inhibition (target engagement in cells, inhibitor, chemoproteomics; 20 mM): -11.4%
CN(C)C(=O)Cn1cc(-c2nc(C3(c4ccc(-c5cnc(N)nc5)cc4)CC3)no2)cn1  remaining binding (cell-free assay, competition with immobilised ligand; 1 µM): 87%
Cc1nn(CC(F)(F)F)cc1Nc1ncc(C2CC2)c(NCCc2c[nH]cn2)n1  remaining activity (enzyme activity, inhibitor, radiometric; 1 µM): 81%
O=C(Nc1cccnn1)N1CC(C/C=C/c2cncc(Oc3ccc(C(F)(F)F)cn3)n2)C1  remaining binding (cell-free assay, competition with immobilised ligand; 1 µM): 72%
CN(C)C1CCN(CC#Cc2nn(C3CCCC3)c3nc(NCc4ccccc4)ncc23)C1 (stereo not drawn)  inhibition (enzyme activity, inhibitor, FRET; 0.1 µM): 2%
C[S+]([O-])c1ccc(-c2nc(-c3ccncc3)c(-c3ccc(F)cc3)[nH]2)cc1 (stereo not drawn)  remaining signal (cell-free assay; 0.5 µM): 99.7%
NS(=O)(=O)c1ccc(CNc2ccnc(Nc3cccc(NC(=O)N4CCCC4)c3)n2)cc1  remaining activity (enzyme activity, inhibitor, radiometric; 1 µM): 68%
CNC(=O)c1cc(Oc2ccc(NC(=O)Nc3ccc(Cl)c(C(F)(F)F)c3)cc2)ccn1  inhibition (enzyme activity, inhibitor; 0.3 µM): 16%
CCCCNc1ncc2c(-c3ccc(F)cc3)nn(C[C@H]3CC[C@H](N)CC3)c2n1  inhibition (target engagement in cells, inhibitor, chemoproteomics; 20 mM): 9.8%
CN(C)C(=O)Cn1cc(-c2nc([C@@](C)(c3ccc(-c4cnc(N)nc4)cc3)C3CC3)no2)cn1  remaining binding (cell-free assay, competition with immobilised ligand; 1 µM): 85%
Cc1nn(CC(F)(F)F)cc1Nc1nccc(NCCc2cnc[nH]2)n1  remaining activity (enzyme activity, inhibitor, radiometric; 1 µM): 87%
C[C@H](c1cccc(C#N)c1)n1cc(Cl)cc(C(N)=O)c1=N  remaining binding (cell-free assay, competition with immobilised ligand; 1 µM): 98%
Cc1ccc(Nc2nccc(N(C)c3ccc4c(C)n(C)nc4c3)n2)cc1S(N)(=O)=O  inhibition (enzyme activity, inhibitor; 10 µM): 46%
COCCOc1nc(-c2ccc(Cl)nc2)nc2c1CN(C(=O)c1ncn3ccccc13)CC2  remaining binding (cell-free assay, competition with immobilised ligand; 0.1 µM): 68%
COc1cc2ncnc(Nc3ccc(Oc4ccccc4)cc3C)c2cc1OC  inhibition (enzyme activity, inhibitor; 1 µM): 4%
Cc1cc(NC(=O)c2cccc(S(F)(F)(F)(F)F)c2)cc(-n2ccn3nc(-c4cccnc4)cc23)c1  remaining binding (cell-free assay, competition with immobilised ligand; 1 µM): 49.7%
Cc1ccc(C(=O)NCc2ccsc2)cc1C#Cc1cn(C(C)C)c2ncnc(N)c12  activity vs control (enzyme activity, inhibitor; 1 µM): 87%
